Calls of active or inactive are those of the source. The rule behind the calls is not given here.
Experiments:
[1] = tested on: Rattus norvegicus; experiment: Antiobesity activity in diet-induced obese rat assessed as decrease in food intake at 0.3 mg/kg, po administered once daily for 3 weeks; assay type: functional; parameters: scale not given: the % may be the effect or the level left
How it was run: (§1)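 Male DIO rats, 19 weeks old, on high fat diet for 12 weeks, dosed po once daily with Klucel (hydroxypropyl cellulose) suspension for 22 days; 10 rats per group. Body weight followed throughout; daily food intake recorded on days 1–3, 8, 9, 15 and 16, values averaged per group.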

[2] = target: Cytochrome P450 2C19 (Homo sapiens, UniProt P33261); experiment: Inhibition of CYP2C19; assay type: ADME
Cytochrome P450 2C19, sequence (P33261 whole entry): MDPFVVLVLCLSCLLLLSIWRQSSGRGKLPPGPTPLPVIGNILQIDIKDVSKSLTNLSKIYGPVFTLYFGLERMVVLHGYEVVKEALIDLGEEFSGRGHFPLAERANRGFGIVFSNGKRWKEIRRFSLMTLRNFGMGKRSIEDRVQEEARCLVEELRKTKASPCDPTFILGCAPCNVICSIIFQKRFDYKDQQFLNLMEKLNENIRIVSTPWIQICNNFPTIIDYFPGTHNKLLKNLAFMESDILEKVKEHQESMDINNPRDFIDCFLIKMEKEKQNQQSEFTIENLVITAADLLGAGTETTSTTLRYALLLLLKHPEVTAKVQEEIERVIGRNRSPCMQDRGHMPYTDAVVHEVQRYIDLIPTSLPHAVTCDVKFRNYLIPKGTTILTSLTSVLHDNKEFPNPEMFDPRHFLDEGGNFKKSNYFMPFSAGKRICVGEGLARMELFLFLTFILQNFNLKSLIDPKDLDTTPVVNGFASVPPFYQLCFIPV

[3] = Extrapolated AUC in Hanover Wistar rat at 10 mg/kg, po; assay type: ADME, organism-based; parameters: dose 10 mg/kg, route oral; settings: in vivo
How it was run: (§2)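 Hanover Wistar rats (n = 3) with jugular/femoral cannulae, oral gavage of a 2 mg/mL suspension in 2% Klucel LF with 0.1% Tween 80; femoral-vein sampling, EDTA plasma, acetonitrile precipitation, LC-MS/MS (5.0–5000 ng/mL), noncompartmental analysis; F relative to 5 mg/kg iv; mean of n = 3.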

[4] = tested on: Rattus norvegicus; experiment: Antidiabetic activity in diet-induced obese Sprague-Dawley rat assessed as decrease in glucose excursion at 1 mg/kg, po administered once daily for 3 weeks by OGTT; assay type: functional, organism-based; parameters: dose 1 mg/kg
How it was run: (§3)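 Male Sprague-Dawley DIO rats (n = 10/group), 550–650 g, reverse light/dark cycle, high fat diet from 7 weeks of age; dosed po once daily in Klucel suspension.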

[5] = tested on: Rattus norvegicus; experiment: Antiobesity activity in diet-induced obese rat assessed as reduction in body weight gain at 0.3 mg/kg, po administered once daily for 3 weeks; assay type: functional; parameters: scale not given: the % may be the effect or the level left; how it was run: as §1
[6] = Permeability across human Caco2 cells; assay type: ADME, cell-based; settings: Caco-2, read-out: permeability
[7] = tested on: Rattus norvegicus; experiment: Antidiabetic activity in diet-induced obese Sprague-Dawley rat assessed as decrease in glucose excursion at 3 mg/kg, po administered once daily for 3 weeks by OGTT; assay type: functional; parameters: scale not given: the % may be the effect or the level left; how it was run: as §3
[8] = Half life in Hanover Wistar rat at 5 mg/kg, iv; assay type: ADME, organism-based; parameters: dose 5 mg/kg, route intravenous; settings: in vivo
How it was run: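 Hanover Wistar rats (n = 3) cannulated in jugular and femoral veins, dosed iv 5 mg/kg via jugular vein as a solution in 2% DMA, 15% PEG400, 77% of 28% HPβCD in pH 7 PBS. Femoral-vein blood, EDTA plasma, acetonitrile precipitation, LC-MS/MS, noncompartmental analysis; mean of n = 3.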

[9] = Oral bioavailability in Beagle dog at 10 mg/kg; assay type: ADME, organism-based, Canis lupus familiaris; settings: in vivo
How it was run: (§4)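 Plasma extracted by acetonitrile precipitation and quantified by LC-MS/MS (5.0–5000 ng/mL); noncompartmental PK; bioavailability relative to 5 mg/kg iv; mean of n = 3.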

[10] = target: Cytochrome P450 2C9 (Homo sapiens, UniProt P11712); experiment: Inhibition of CYP2C9; assay type: ADME
Cytochrome P450 2C9, sequence (P11712 whole entry): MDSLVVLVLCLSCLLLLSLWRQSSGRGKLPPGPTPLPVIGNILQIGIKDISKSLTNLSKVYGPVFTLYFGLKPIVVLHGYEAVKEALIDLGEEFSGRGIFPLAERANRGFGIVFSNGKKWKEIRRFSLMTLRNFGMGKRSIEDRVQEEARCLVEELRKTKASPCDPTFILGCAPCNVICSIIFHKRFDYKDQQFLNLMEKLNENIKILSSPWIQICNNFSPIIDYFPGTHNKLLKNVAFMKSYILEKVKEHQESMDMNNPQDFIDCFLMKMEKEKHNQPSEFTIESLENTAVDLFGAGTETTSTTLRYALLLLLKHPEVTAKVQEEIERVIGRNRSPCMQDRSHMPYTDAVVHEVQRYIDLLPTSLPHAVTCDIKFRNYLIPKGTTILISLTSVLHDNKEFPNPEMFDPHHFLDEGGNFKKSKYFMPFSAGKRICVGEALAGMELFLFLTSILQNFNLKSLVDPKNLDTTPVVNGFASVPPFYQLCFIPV

[11] = Association constant pKa of the compound; assay type: physicochemical
[12] = Cmax in Hanover Wistar rat at 10 mg/kg, po by LC-MS/MS; assay type: ADME, organism-based; parameters: dose 10 mg/kg, route oral; settings: in vivo; how it was run: as §2
[13] = Oral bioavailability in Hanover Wistar rat at 10 mg/kg; assay type: ADME, organism-based; settings: in vivo; how it was run: as §2
[14] = Half life in Beagle dog at 5 mg/kg, iv; assay type: ADME, organism-based, Canis lupus familiaris; parameters: dose 5 mg/kg, route intravenous; settings: in vivo
How it was run: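 Plasma levels by protein precipitation with acetonitrile and LC-MS/MS (linear range 5.0–5000 ng/mL); noncompartmental analysis; mean of n = 3.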

[15] = target: T1, Diacylglycerol O-acyltransferase 1 (Homo sapiens, UniProt O75907); experiment: Inhibition of human DGAT1 expressed in baculovirus infected insect cells after 1 hr using palmitoyl-1-14C-coenzyme A by phospholipid flashplate assay
T1 sequence (O75907 whole entry): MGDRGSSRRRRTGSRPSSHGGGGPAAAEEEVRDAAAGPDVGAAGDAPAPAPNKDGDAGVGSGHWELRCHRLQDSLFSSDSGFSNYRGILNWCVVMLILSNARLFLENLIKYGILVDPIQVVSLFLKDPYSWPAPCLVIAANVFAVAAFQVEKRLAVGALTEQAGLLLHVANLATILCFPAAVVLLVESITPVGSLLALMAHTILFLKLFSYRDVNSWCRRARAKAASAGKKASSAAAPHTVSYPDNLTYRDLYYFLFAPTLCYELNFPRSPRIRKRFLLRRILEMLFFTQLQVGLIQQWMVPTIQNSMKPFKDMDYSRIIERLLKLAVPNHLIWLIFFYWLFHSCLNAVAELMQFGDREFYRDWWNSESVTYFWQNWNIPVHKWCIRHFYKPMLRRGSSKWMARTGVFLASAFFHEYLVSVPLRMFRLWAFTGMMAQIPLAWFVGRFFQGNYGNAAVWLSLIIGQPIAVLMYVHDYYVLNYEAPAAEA

[16] = tested on: Rattus norvegicus; experiment: Antiobesity activity in diet-induced obese rat assessed as decrease in food intake at 3 mg/kg, po administered once daily for 3 weeks; assay type: functional; parameters: scale not given: the % may be the effect or the level left; how it was run: as §1
[17] = target: Cytochrome P450 2D6 (Homo sapiens, UniProt P10635); experiment: Inhibition of CYP2D6; assay type: ADME
Cytochrome P450 2D6, sequence (P10635 whole entry): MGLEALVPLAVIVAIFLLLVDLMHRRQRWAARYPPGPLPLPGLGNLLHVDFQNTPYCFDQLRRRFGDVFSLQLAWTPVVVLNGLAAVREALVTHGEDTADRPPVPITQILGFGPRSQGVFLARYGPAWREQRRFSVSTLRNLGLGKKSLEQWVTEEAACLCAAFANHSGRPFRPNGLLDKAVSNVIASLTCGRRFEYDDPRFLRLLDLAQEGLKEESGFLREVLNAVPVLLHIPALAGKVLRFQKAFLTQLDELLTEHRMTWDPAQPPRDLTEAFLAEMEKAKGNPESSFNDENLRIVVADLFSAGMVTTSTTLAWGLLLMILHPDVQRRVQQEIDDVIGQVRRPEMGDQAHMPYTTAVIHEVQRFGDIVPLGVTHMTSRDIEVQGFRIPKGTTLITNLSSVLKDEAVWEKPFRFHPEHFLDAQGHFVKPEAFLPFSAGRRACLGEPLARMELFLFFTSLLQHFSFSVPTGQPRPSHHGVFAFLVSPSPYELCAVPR

[18] = tested on: Rattus norvegicus; experiment: Antidiabetic activity in diet-induced obese Sprague-Dawley rat assessed as effect on insulin level at 1 mg/kg, po administered once daily for 3 weeks measured after 30 mins by OGTT; assay type: functional, organism-based; parameters: dose 1 mg/kg
How it was run: (§5)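 DIO rats (n = 10/group) on high fat diet, dosed po once daily in Klucel suspension for 3 weeks. On day 21 an oral glucose challenge of 2 g/kg was given, and plasma insulin was measured at the 30 min time point.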

[19] = Cmax in diet-induced obese rat at 3 mg/kg, po administered once daily for 3 weeks; assay type: ADME, organism-based; parameters: dose 3 mg/kg, route oral; settings: in vivo
[20] = tested on: Rattus norvegicus; experiment: Antidiabetic activity in diet-induced obese Sprague-Dawley rat assessed as decrease in glucose excursion at 0.3 mg/kg, po administered once daily for 3 weeks by OGTT; assay type: functional, organism-based; parameters: dose 0.3 mg/kg; how it was run: as §3
[21] = Cmax in Beagle dog at 10 mg/kg, po by LC-MS/MS; assay type: ADME, organism-based, Canis lupus familiaris; parameters: dose 10 mg/kg, route oral; settings: in vivo; how it was run: as §4
[22] = Tmax in Hanover Wistar rat at 10 mg/kg, po; assay type: ADME, organism-based; parameters: dose 10 mg/kg, route oral; settings: in vivo
How it was run: (§6)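 Oral gavage to rats (jugular/femoral vein-cannulated, femoral vein blood sampling) or beagle dogs, n = 3, as a 2 mg/mL suspension in 2% Klucel LF with 0.1% Tween 80 in water. Plasma extracted by acetonitrile protein precipitation and quantified by LC-MS/MS (linear 5.0–5000 ng/mL). Noncompartmental analysis; mean of 3.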

[23] = tested on: Rattus norvegicus; experiment: Antiobesity activity in diet-induced obese rat assessed as decrease in food intake at 1 mg/kg, po administered once daily for 3 weeks; assay type: functional; parameters: scale not given: the % may be the effect or the level left; how it was run: as §1
[24] = tested on: Rattus norvegicus; experiment: Antidiabetic activity in diet-induced obese Sprague-Dawley rat assessed as effect on insulin level at 3 mg/kg, po administered once daily for 3 weeks measured after 30 mins by OGTT; assay type: functional, organism-based; parameters: dose 3 mg/kg; how it was run: as §5
[25] = target: T1, Diacylglycerol O-acyltransferase 1; experiment: Inhibition of human DGAT1 expressed in CHO-K1 cells after 1 hr using 14C palmitic acid
[26] = Tmax in Beagle dog at 10 mg/kg, po; assay type: ADME, organism-based, Canis lupus familiaris; parameters: dose 10 mg/kg, route oral; settings: in vivo; how it was run: as §6
[27] = tested on: Rattus norvegicus; experiment: Antiobesity activity in diet-induced obese rat assessed as reduction in body weight gain at 1 mg/kg, po administered once daily for 3 weeks; assay type: functional; parameters: scale not given: the % may be the effect or the level left; how it was run: as §1
[28] = Cmax in diet-induced obese rat at 1 mg/kg, po administered once daily for 3 weeks; assay type: ADME, organism-based; parameters: dose 1 mg/kg, route oral; settings: in vivo

With `O=C(Nc1ccc(C2CCN(C(=O)[C@H]3CC[C@H](C(=O)O)CC3)CC2)cc1)c1nc(-c2ccccc2)oc1C(F)(F)F` the Activity [1] was 17%, the IC50 [2] was > 50000 nM and the AUC [3] was 567 µM·h. The Activity [4] was “Active”, the Activity [5] was 5% and the Papp [6] was 24.5 ×10⁻⁶ cm/s. For the same compound, the Activity [7] was 15%, the half-life [8] was 8.6 h and the bioavailability [9] was 33%. The IC50 [10] was > 50000 nM, the pKa [11] was 5.78 and the Cmax [12] was 34.8 µM. The bioavailability [13] was 73%, the half-life [14] was 5.3 h and the IC50 [15] was 57 nM. The Activity [16] was 27%, the IC50 [17] was > 50000 nM and the Activity [18] was “inactive”. The Cmax [19] was 15.1 µM, the Activity [20] was “Active” and the Cmax [21] was 4.7 µM. For the same compound, the Tmax [22] was 12 h, the Activity [23] was 19% and the Activity [24] was “inactive”. The EC50 [25] was 493 nM, the Tmax [26] was 2 h and the Activity [27] was 6%. It also gave a Cmax [28] of 4.8 µM.

— ChEMBL document CHEMBL1764953, “Discovery of orally active carboxylic acid derivatives of 2-phenyl-5-trifluoromethyloxazole-4-carboxamide as potent diacylglycerol acyltransferase-1 inhibitors for the potential treatment of obesity and diabetes” (J Med Chem, 2011)
